The source of these data is ChEMBL document CHEMBL3585252, “Selaginellin and biflavonoids as protein tyrosine phosphatase 1B inhibitors from Selaginella tamariscina and their glucose uptake stimulatory effects” (Bioorg Med Chem, 2015).

A short description of data set [1]: Cytotoxicity against mouse 3T3L1 cells assessed as inhibition of cell viability at 5 to 10 uM after 48 hrs by MTT assay. Format: cell-based. As to conditions: 3t3-l1, 48 h. Put shortly:
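Differentiated 3T3-L1 adipocytes were exposed to compound at 5 and 10 µM without 2-NBDG. Viability was read by MTT assay.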

The target of data set [2] is T1, Tyrosine-protein phosphatase non-receptor type 1 (Homo sapiens, UniProt P18031).
T1 sequence (P18031 whole entry): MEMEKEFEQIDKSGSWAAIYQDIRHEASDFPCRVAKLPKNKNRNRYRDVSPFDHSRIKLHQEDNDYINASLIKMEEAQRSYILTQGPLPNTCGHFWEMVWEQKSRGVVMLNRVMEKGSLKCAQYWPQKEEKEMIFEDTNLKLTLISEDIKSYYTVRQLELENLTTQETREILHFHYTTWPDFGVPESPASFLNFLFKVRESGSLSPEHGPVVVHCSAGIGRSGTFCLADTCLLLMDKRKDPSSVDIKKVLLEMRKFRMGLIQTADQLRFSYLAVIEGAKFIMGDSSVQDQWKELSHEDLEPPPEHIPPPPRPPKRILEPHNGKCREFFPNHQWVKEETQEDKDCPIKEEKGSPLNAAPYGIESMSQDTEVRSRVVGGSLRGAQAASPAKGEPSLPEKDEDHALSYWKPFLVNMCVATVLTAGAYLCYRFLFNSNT
Nature of the data set: (§1) Inhibition of human recombinant PTP1B using p-NPP as substrate preincubated for 10 mins followed by substrate addition measured after 20 mins by microplate reader analysis. Put shortly:
(§2)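 Enzyme inhibition was tested at graded concentrations. IC50 was obtained by regression analysis and reported as mean ± SD of three replicates.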

Data set [3] concerns the target T2, Tyrosine-protein phosphatase non-receptor type 1 (Homo sapiens) (UniProt P18031).
T2 sequence (whole entry): T1 sequence (P18031 whole entry)
The data set is described as §1. Put shortly:
as §2

Data set [4] addresses T3, Tyrosine-protein phosphatase non-receptor type 1 (Mus musculus) (UniProt P35821).
T3 sequence (whole entry): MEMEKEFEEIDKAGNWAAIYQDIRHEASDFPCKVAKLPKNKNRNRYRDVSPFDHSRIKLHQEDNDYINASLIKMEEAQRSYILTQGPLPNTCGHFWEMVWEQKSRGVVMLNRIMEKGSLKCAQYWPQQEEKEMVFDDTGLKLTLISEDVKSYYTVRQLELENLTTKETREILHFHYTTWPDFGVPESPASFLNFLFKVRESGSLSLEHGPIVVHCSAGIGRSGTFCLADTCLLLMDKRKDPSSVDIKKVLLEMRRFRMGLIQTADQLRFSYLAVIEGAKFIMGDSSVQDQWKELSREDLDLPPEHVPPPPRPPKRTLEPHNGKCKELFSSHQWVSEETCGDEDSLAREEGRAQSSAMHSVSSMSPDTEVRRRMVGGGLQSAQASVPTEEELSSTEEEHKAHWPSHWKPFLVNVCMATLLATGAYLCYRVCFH
Nature of the data set: Inhibition of PTP1B in mouse 3T3L1 cells assessed as stimulation of 2-NBDG uptake at 10 uM preincubated for 24 hrs followed by 2-NBDG addition measured after 30 mins by fluorescence reader analysis relative to control. As to conditions: 3T3-L1. Type of data set: cell-based. Put shortly:
(§3)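 3T3-L1 preadipocytes were grown to confluence and differentiated for 8 days (days 0–8). Mature adipocytes were treated with compound at 5 and 10 µM, or with insulin at 100 nM; DMSO was the vehicle control. 2-NBDG was then added for 30 min. Uptake is expressed as fold induction over the DMSO control.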

In data set [5] the target is T3, Tyrosine-protein phosphatase non-receptor type 1 (Mus musculus). Put plainly: Inhibition of PTP1B in mouse 3T3L1 cells assessed as stimulation of 2-NBDG uptake preincubated for 24 hrs followed by 2-NBDG addition measured after 30 mins by fluorescence reader analysis. Type of data set: cell-based. As to conditions: 3T3-L1. Put shortly:
as §3

In data set [6] the target is T1, Tyrosine-protein phosphatase non-receptor type 1. Put plainly: Mixed-competitive inhibition of human recombinant PTP1B using p-NPP as substrate preincubated for 10 mins followed by substrate addition measured after 20 mins by Lineweaver-Burk/Dixon plot analysis. Put shortly: (§4)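 Kinetic mode and Ki came from Lineweaver–Burk and Dixon plots of initial velocity at several substrate and inhibitor concentrations. Ki was read as the negative x-axis value where three Dixon lines intersect. Data are the mean reciprocal initial velocity, n = 3 replicates per substrate concentration.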

For data set [7] the target is unchanged. Nature of the data set: Uncompetitive inhibition of human recombinant PTP1B using p-NPP as substrate preincubated for 10 mins followed by substrate addition measured after 20 mins by Lineweaver-Burk/Dixon plot analysis. Put shortly: as §4
The target is the same in data set [8]. Put plainly: Competitive inhibition of human recombinant PTP1B using p-NPP as substrate preincubated for 10 mins followed by substrate addition measured after 20 mins by Lineweaver-Burk/Dixon plot analysis. Put shortly:
as §4

As to `O=c1c(-c2c(O)cc(O)c3c(=O)cc(-c4ccc(O)cc4)oc23)c(-c2ccc(O)cc2)oc2cc(O)cc(O)c12`, the Activity result in data set [1] is listed as “Non-toxic”. Moreover, in data set [2], the IC50 was 4.5 µM. Further, the inhibition result in data set [3] and in data set [5] was “Dose-dependent effect” in each case. Moreover, in data set [4], the fold change (FC) was determined as 1.44. Besides, in data set [6], the Ki was 4.6 µM.

For `O=C(O)c1c(-c2ccc(O)cc2)ccc(CO)c1C#Cc1ccc(O)cc1`, in data set [1], the Activity result was “Non-toxic”. The IC50 in data set [2] worked out at 13.2 µM. Also, the inhibition result in data set [3] and in data set [5] was “Dose-dependent effect” in each case. Besides, in data set [4], the fold change (FC) worked out at 1.24. Moreover, the Ki in data set [6] turned out to be 14.5 µM.

With `O=c1cc(-c2ccc(O)c(-c3c(O)cc(O)c4c(=O)cc(-c5ccc(O)cc5)oc34)c2)oc2cc(O)cc(O)c12` [AMENTOFLAVONE], the Activity entry in data set [1] was “Non-toxic”. Further, the concentration for half-maximal inhibition (IC50) in data set [2] is 7.4 µM. Moreover, the inhibition result in data set [3] and in data set [5] was “Dose-dependent effect” each time. In data set [6], the Ki turned out to be 7.8 µM.

As to `O=C1C[C@@H](c2cc(-c3c(O)ccc4c(=O)cc(-c5ccc(O)cc5)oc34)c(O)cc2O)Oc2cc(O)cc(O)c21`, the Activity entry in data set [1] is “Non-toxic”. Further, in data set [7], the inhibitory constant (Ki) was 10.4 µM. The IC50 in data set [2] turned out to be 9.8 µM. Moreover, the inhibition entry in data set [3] and in data set [5] was “Dose-dependent effect” each time.

Turning to `O=c1cc(-c2ccc(O)c(-c3c(-c4ccc(O)cc4)oc4cc(O)cc(O)c4c3=O)c2)oc2cc(O)cc(O)c12` [TAIWANIAFLAVONE], the Activity entry in data set [1] is on record as “Non-toxic”. Further, in data set [2], the IC50 was determined as 5.4 µM. In addition, the inhibition result in data set [3] and in data set [5] was “Dose-dependent effect” in each case. Moreover, the fold change (FC) in data set [4] was 1.47. For the same compound, the Ki in data set [6] was determined as 4.5 µM.

For the compound `O=c1cc(-c2ccc(O)c(-c3c(O)cc4oc(-c5ccc(O)cc5)cc(=O)c4c3O)c2)oc2cc(O)cc(O)c12` [ROBUSTAFLAVONE], the Activity result in data set [1] was “Non-toxic”. Further, the IC50 in data set [2] amounted to 6.2 µM. Moreover, the inhibition entry in data set [3] and in data set [5] was “Dose-dependent effect” throughout. Moreover, the Ki in data set [6] is 6.8 µM.

Regarding `O=c1cc(-c2ccc(O)cc2)oc2c(-c3c(O)cc(O)c4c(=O)cc(-c5ccc(O)cc5)oc34)c(O)cc(O)c12` [CUPRESSUFLAVONE], the Activity result in data set [1] is recorded as “Non-toxic”. Besides, in data set [2], the 50% inhibitory concentration (IC50) was 9.6 µM. Moreover, the inhibition entry in data set [3] and in data set [5] was “Dose-dependent effect” throughout. Also, in data set [8], the inhibition constant (Ki) stood at 10.7 µM.
